In ChEMBL document CHEMBL1132569:

What was measured:
[1] = target: Muscarinic acetylcholine receptor M3 (Homo sapiens) (UniProt P20309); assay: Cooperativity with NMS at human muscarinic acetylcholine receptor M3
Outline: (§1)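 Equilibrium ³H-NMS binding in CHO membranes expressing human m1–m5 receptors was measured with and without ACh, alone and with three agent concentrations. Data were converted to affinity ratios, meaning apparent primary-ligand affinity with agent divided by affinity without it.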

[2] = target: T1, Muscarinic acetylcholine receptor M4 (Homo sapiens) (UniProt P08173); assay: Binding affinity at the unliganded human muscarinic acetylcholine receptor M4 was estimated as log affinity (log1/M)
T1 sequence (whole entry): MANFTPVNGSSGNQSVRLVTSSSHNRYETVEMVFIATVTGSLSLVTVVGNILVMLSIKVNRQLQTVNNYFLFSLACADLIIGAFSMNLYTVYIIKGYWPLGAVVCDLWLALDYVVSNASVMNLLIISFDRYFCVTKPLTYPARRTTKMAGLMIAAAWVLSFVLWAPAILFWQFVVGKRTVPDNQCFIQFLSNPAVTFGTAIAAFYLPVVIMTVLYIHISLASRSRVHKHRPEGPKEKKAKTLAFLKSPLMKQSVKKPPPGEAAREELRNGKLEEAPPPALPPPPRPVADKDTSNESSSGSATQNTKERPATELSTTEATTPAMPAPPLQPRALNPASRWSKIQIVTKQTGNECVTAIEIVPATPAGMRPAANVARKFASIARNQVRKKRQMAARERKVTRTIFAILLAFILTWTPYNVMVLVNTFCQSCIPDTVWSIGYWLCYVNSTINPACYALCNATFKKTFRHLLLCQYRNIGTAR
Outline: (§2)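 Equilibrium runs were ≥2 h with 2 × 10⁻⁴ M GTP and 0.1–0.7 nM ³H-NMS. Nonspecific binding was defined with 10⁻⁶ M QNB, and bound ligand was filtered and counted. Log affinities came from semiquantitative plus off-rate, quantitative equilibrium, or nonequilibrium assays, fitted by nonlinear least squares to the allosteric ternary complex model.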

[3] = target: T1, Muscarinic acetylcholine receptor M4 (Homo sapiens); assay: Cooperativity with NMS at human muscarinic acetylcholine receptor M4; outline: as §1
[4] = target: T2, Muscarinic acetylcholine receptor M5 (Homo sapiens) (UniProt P08912); assay: Binding affinity at the unliganded Muscarinic acetylcholine receptor M5 was estimated as log affinity (log1/M); outline: as §2
T2 sequence (whole entry): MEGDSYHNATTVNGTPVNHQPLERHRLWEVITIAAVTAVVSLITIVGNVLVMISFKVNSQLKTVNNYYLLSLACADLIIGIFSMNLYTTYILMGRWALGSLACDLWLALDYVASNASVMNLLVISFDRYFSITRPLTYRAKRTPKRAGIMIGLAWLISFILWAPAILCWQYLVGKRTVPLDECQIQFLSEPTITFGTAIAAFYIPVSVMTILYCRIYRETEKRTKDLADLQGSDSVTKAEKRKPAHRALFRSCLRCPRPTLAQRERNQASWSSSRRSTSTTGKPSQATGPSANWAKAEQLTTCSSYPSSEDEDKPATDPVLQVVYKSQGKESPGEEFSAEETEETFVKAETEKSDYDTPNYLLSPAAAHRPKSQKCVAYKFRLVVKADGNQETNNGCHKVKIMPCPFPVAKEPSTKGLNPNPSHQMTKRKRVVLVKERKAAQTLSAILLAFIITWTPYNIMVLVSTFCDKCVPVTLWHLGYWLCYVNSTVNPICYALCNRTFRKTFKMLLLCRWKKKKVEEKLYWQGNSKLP

[5] = target: T1, Muscarinic acetylcholine receptor M4 (Homo sapiens); assay: Cooperativity with acetylcholine at human muscarinic acetylcholine receptor M4; outline: as §1
[6] = target: T2, Muscarinic acetylcholine receptor M5 (Homo sapiens); assay: Cooperativity with acetylcholine at Muscarinic acetylcholine receptor M5; outline: as §1
[7] = target: T1, Muscarinic acetylcholine receptor M4 (Homo sapiens); assay: Binding affinity at the NMS liganded human muscarinic acetylcholine receptor M4 was estimated as log affinity (log1/M); outline: as §2
[8] = target: T3, Muscarinic acetylcholine receptor M1 (Homo sapiens) (UniProt P11229); assay: Binding affinity at the unliganded human muscarinic acetylcholine receptor M1 was estimated as log affinity (log1/M); outline: as §2
T3 sequence (whole entry): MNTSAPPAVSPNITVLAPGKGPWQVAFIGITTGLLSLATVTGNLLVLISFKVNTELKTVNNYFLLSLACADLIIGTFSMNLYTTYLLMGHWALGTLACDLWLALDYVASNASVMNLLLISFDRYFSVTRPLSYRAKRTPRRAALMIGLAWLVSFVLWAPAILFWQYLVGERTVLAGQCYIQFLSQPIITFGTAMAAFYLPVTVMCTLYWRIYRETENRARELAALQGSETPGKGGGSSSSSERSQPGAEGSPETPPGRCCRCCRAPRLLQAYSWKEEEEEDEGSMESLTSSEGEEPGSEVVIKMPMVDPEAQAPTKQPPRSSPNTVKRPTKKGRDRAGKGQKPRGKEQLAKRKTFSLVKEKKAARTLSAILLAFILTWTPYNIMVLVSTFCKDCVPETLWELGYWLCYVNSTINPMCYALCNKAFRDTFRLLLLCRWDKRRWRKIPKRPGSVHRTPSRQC

[9] = target: Muscarinic acetylcholine receptor M3 (Homo sapiens) (UniProt P20309); assay: Binding affinity at the unliganded human muscarinic acetylcholine receptor M3 was estimated as log affinity (log1/M); outline: as §2
[10] = target: T4, Muscarinic acetylcholine receptor M2 (Homo sapiens) (UniProt P08172); assay: Cooperativity with NMS at human muscarinic acetylcholine receptor M2; outline: as §1
T4 sequence (whole entry): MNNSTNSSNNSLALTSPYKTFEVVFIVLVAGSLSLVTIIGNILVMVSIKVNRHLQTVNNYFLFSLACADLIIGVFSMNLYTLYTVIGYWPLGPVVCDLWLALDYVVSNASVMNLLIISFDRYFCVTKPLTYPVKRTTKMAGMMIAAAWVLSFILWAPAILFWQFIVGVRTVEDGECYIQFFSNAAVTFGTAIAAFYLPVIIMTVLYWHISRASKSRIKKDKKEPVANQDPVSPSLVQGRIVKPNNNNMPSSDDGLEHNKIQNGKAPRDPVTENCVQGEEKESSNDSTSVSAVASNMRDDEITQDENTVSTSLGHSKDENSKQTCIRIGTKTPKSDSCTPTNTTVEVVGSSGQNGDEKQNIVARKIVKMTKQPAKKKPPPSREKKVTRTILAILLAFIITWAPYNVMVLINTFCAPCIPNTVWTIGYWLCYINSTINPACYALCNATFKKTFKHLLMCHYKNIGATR

[11] = target: T4, Muscarinic acetylcholine receptor M2 (Homo sapiens); assay: Binding affinity at the NMS liganded human muscarinic acetylcholine receptor M2 was estimated as log affinity (log1/M); outline: as §2
[12] = target: T3, Muscarinic acetylcholine receptor M1 (Homo sapiens); assay: Cooperativity with acetylcholine at human muscarinic acetylcholine receptor M1; outline: as §1
[13] = target: T3, Muscarinic acetylcholine receptor M1 (Homo sapiens); assay: Binding affinity at the NMS liganded human muscarinic acetylcholine receptor M1 was estimated as log affinity (log1/M); outline: as §2
[14] = target: Muscarinic acetylcholine receptor M3 (Homo sapiens) (UniProt P20309); assay: Binding affinity at the NMS liganded human muscarinic acetylcholine receptor M3 was estimated as log affinity (log1/M); outline: as §2
[15] = target: T4, Muscarinic acetylcholine receptor M2 (Homo sapiens); assay: Cooperativity with acetylcholine at human muscarinic acetylcholine receptor M2; outline: as §1
[16] = target: T2, Muscarinic acetylcholine receptor M5 (Homo sapiens); assay: Cooperativity with NMS at Muscarinic acetylcholine receptor M5; outline: as §1
[17] = target: Muscarinic acetylcholine receptor M3 (Homo sapiens) (UniProt P20309); assay: Cooperativity with acetylcholine at human muscarinic acetylcholine receptor M3; outline: as §1
[18] = target: T3, Muscarinic acetylcholine receptor M1 (Homo sapiens); assay: Cooperativity with NMS at human muscarinic acetylcholine receptor M1; outline: as §1
[19] = target: T4, Muscarinic acetylcholine receptor M2 (Homo sapiens); assay: Binding affinity at the unliganded human muscarinic acetylcholine receptor M2 was estimated as log affinity (log1/M); outline: as §2
[20] = target: T2, Muscarinic acetylcholine receptor M5 (Homo sapiens); assay: Binding affinity at the NMS liganded human muscarinic acetylcholine receptor M5 was estimated as log affinity (log1/M); outline: as §2

Chain of Muscarinic acetylcholine receptor M3 (Homo sapiens) (P20309 whole entry, looked up): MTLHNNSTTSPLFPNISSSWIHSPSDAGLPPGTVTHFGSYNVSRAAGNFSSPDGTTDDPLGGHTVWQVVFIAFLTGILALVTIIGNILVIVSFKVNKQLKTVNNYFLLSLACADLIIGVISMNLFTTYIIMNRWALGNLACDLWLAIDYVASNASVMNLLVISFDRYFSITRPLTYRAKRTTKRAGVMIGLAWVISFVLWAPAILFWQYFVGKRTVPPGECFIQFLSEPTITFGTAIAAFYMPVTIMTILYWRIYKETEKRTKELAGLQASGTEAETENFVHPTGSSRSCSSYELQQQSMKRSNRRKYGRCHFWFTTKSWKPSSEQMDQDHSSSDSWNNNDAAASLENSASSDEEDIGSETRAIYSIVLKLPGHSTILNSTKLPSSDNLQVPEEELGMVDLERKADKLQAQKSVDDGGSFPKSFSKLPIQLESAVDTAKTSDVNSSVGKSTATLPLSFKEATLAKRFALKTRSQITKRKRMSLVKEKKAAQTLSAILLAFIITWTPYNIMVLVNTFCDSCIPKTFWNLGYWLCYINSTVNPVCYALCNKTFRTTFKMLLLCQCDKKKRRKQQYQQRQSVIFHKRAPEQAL

SMILES: COc1cc2c(cc1OC)[C@@]13CC[N+]4(C)CC5=CCO[C@H]6CC(=O)N2[C@H]1[C@H]6[C@H]5C[C@@H]34 (some centres undefined)
- Cooperativity [1]: 1.19
- Affinity [2]: 4.3
- Cooperativity [3]: 1.19
- Affinity [4]: 3.3
- Cooperativity [5]: 0.8
- Cooperativity [6]: < 0.2
- Affinity [7]: 4.4
- Affinity [8]: 4
- Affinity [9]: 3.5
- Cooperativity [10]: > 2
- Affinity [11]: 4.5
- Cooperativity [12]: 0.8
- Affinity [13]: 4
- Affinity [14]: 3.6
- Cooperativity [15]: 0.8
- Cooperativity [16]: 0.8
- Cooperativity [17]: 2
- Cooperativity [18]: 1.19
- Affinity [19]: 4
- Affinity [20]: 2.9

SMILES: COc1cc2c(cc1OC)[C@@]13CC[N+]4(CCl)CC5=CCO[C@H]6CC(=O)N2[C@H]1[C@H]6[C@H]5C[C@@H]34 (some centres undefined)
- Cooperativity [1]: 0.2
- Affinity [2]: 4.3
- Cooperativity [3]: 1.19
- Affinity [4]: 3.7
- Cooperativity [5]: 1.19
- Cooperativity [6]: < 0.2
- Affinity [7]: 4.3
- Affinity [8]: 4.4
- Affinity [9]: 3.7
- Cooperativity [10]: 2
- Affinity [11]: 4.4
- Cooperativity [12]: 0.2
- Affinity [13]: 4.1
- Affinity [14]: 3.3
- Cooperativity [15]: < 0.2
- Cooperativity [16]: 0.2
- Cooperativity [17]: > 0.2
- Cooperativity [18]: 0.2
- Affinity [19]: 4.2
- Affinity [20]: 3.3

SMILES: C=CC[N+]12CC[C@@]34c5cc(OC)c(OC)cc5N5C(=O)C[C@@H]6OCC=C(C1)[C@H](C[C@@H]32)[C@@H]6[C@H]54 (some centres undefined)
- Cooperativity [1]: 0.8
- Affinity [2]: 4.5
- Cooperativity [3]: 1.19
- Affinity [4]: 3.8
- Cooperativity [5]: 0.8
- Cooperativity [6]: 0.8
- Affinity [7]: 4.6
- Affinity [8]: 4.4
- Affinity [9]: 3.8
- Cooperativity [10]: 2
- Affinity [11]: 4.7
- Cooperativity [12]: 0.8
- Affinity [13]: 4.2
- Affinity [14]: 3.5
- Cooperativity [15]: 0.8
- Cooperativity [16]: 1.19
- Cooperativity [17]: 2
- Cooperativity [18]: 0.8
- Affinity [19]: 4.5

SMILES: COc1cc2c(cc1OC)[C@@]13CC[N+]4(N)CC5=CCO[C@H]6CC(=O)N2[C@H]1[C@H]6[C@H]5C[C@@H]34 (some centres undefined)
- Cooperativity [1]: 1.19
- Affinity [2]: < 4
- Cooperativity [3]: 2
- Affinity [4]: 3.6
- Cooperativity [5]: 0.8
- Cooperativity [6]: 0.8
- Affinity [7]: 4.2
- Affinity [8]: 3.8
- Affinity [9]: 3.8
- Cooperativity [10]: 2
- Affinity [11]: 4.2
- Cooperativity [12]: 0.8
- Affinity [13]: 3.8
- Affinity [14]: 3.9
- Cooperativity [15]: 0.8
- Cooperativity [16]: 0.8
- Cooperativity [17]: > 2
- Cooperativity [18]: 1.19
- Affinity [19]: < 4
- Affinity [20]: 3.3
